MITF act = increases MITF-driven TRPM1 promoter luciferase signal; 0.75% of 300,000 active; activation, % at 12.5 µM; SK-MEL-5 TRPM1-promoter luciferase, 24 h; % of positive control, neutral wells = 0; AID 588334;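 active means mean activation of at least 80% with every replicate also reaching 80%; inconclusive means mean reaches 80% but some replicate falls short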;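 further: 0% = neutral control wells and 100% = parthenolide positive control wells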
SR-BI uptake up = SR-BI HDL lipid transfer activation; CHO ldlA[mSR-BI] cells, DiI-HDL uptake fluorescence, 3 h; 100 = double the neutral-control signal; activation, % at 12.5 µM; 0.096% of 320,000 active; AID 504775;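 active means mean replicate activation of at least 60% and every replicate at or above 60%; inconclusive means mean or all-replicate condition met, but not both; inactive means mean below 60% and not all replicates reaching 60%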;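 further: 0% = median plate neutral-control signal and 100% = twice that signal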
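system = CHO ldlA[mSR-BI] cells, LDL receptor-null, SR-BI overexpressing | medium = Ham's F12 with 0.5% BSA, HEPES 25 mM, pH 7.4 | probe or stimulus = DiI-HDL 10 µg/mL | compound dosing = single-point compound dose | incubation = compound exposure 3 h, 37 °C | technique = DiI fluorescence, bottom read | read-out = cell-associated DiI fluorescence as measure of HDL uptake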
Wnt bcat act = Wnt/beta-catenin pathway activation | activation, % at 9.35 µM | AID 743398 | 1.2% of 300,000 active | Wnt/beta-catenin reporter cell assay, activator, plate reader; in the data active means activation above about 30%, passing the limit was not always enough; inconclusive means no clear call, values can overlap the other calls;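 further: 0% = neutral control wells and 100% = positive control wells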
HSF1 activator = increases HSF-1 driven luciferase reporter signal | NIH3T3-HGL HSF-1 luciferase reporter, MG132, 8 h; 100% = twice DMSO control signal | activation, % at 9 µM | 1.7% of 300,000 active;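 active means mean replicate activation of at least 50% with a set share of replicates each reaching 50%; inconclusive means only one of those two conditions met; inactive means mean below 50% and too few replicates reaching it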;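 further: 0% = median of the neutral control wells and 100% = twice that signal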
SR-BI DiI inh = blocks mouse SR-BI lipid uptake from DiI-HDL. inhibition, % at 12.5 µM. ldlA[mSR-BI] CHO cells, DiI-HDL uptake fluorescence, 3 h. Q61009. 0.96% of 320,000 active;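 active means mean replicate inhibition of at least 70% and a set share of replicates each scoring 70 or more; inconclusive means meets just one of the two criteria; inactive means fails both criteria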;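 further: 0% = median of neutral control wells and 100% = median of positive control wells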
Target sequence (Q61009 whole entry, looked up): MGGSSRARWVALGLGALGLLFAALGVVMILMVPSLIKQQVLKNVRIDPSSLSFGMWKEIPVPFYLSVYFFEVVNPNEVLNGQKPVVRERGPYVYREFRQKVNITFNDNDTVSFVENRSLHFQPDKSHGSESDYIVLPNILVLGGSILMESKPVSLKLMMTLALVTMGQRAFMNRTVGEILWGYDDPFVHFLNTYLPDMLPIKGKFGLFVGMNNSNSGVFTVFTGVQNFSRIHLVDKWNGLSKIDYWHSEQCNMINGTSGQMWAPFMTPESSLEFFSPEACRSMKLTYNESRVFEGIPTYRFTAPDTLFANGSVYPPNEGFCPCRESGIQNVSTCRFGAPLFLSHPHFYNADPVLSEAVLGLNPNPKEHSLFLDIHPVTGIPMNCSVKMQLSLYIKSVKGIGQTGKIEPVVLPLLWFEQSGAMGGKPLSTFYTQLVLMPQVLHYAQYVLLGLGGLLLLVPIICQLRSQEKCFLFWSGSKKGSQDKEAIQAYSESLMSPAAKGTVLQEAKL
* hit, by the source's call; ? = inconclusive; nt = no result shown. Most compounds without a hit are left out; they make up all but 3.6% or so of the library.

SMILES	MITF act	SR-BI uptake up	Wnt bcat act	HSF1 activator	SR-BI DiI inh
COc1ccc(NC(=O)c2cc(C)cc(C)c2)cc1[N+](=O)[O-]	5	-80	-1	25	80*
O=C1NCCN/C1=C\C(=O)c1ccc(Br)cc1	nt	nt	63*	40	nt
CCOc1ncccc1C(=O)NCCc1c[nH]c2ccccc12	2	nt	-3	89*	nt
N#Cc1cccc(NC(=O)c2cc(C3CCCCN3S(=O)(=O)c3ccccc3)on2)c1 (stereo not given)	nt	nt	0	nt	nt
CCOc1ccc(N(CC(=O)Nc2c(C)cc(C)cc2C)C2=NC3CS(=O)(=O)CC3S2)cc1 (stereo not given)	nt	nt	8	nt	nt
COc1ccc(Nc2nc(N)c3ccccc3n2)c(OC)c1	89*	-9	22	21	9
CCOC(=O)C1(C)CCCN1C(=O)c1csnn1 (stereo not given)	nt	nt	0	nt	nt
CNc1nc(-c2ccc3c(c2)CCN3C(=O)CC(C)(C)C)c(C)s1	nt	-73	2	32	73*
Cc1cc(Br)cn2c(Cc3ccccc3)c(-c3ccccc3)nc12	nt	nt	-1	nt	nt
CC(OC(=O)c1ccc(Cl)nc1)C(=O)NC1CCCC1 (stereo not given)	0	412*	-1	nt	-412
CN(C(=O)c1cccc(NC(=O)Cc2cccc(NC(=O)C3CCCN(C(=O)C4CCC4)C3)c2)c1)C1CCC1 (stereo not given)	4	-67	1	nt	67
CCC(=O)Nc1cccc2cccnc12	13	16	18	12	-16
N#Cc1c(N)[nH]c(C(=O)c2ccccc2)c1-c1ccc(Cl)cc1	nt	nt	-2	nt	nt
NC(=O)c1c(N)[nH]c(C(=O)c2ccccc2)c1-c1ccccc1Br	nt	nt	0	nt	nt
COCCn1c(C(C)C)nc2oc3ccccc3c(=O)c2c1=O	5	8	0	-6	-8
CC(=O)Nc1ccc(C(=O)N/N=C/c2ccccc2OCc2ccccc2)cc1	-1	-79	6	-4	79*
COc1ccc(C)cc1-n1c(SCC(=O)Nc2cccc(C(=O)O)c2)nc2ccccc2c1=O	-1	nt	2	75*	nt
CC(C)(C)c1nnc(NC(=O)Nc2ccc(Cl)cc2)s1	38	30	2	24	-30
Cc1ccsc1/C=C1/SC(N2CC(C)OC(C)C2)=NC1=O (stereo not given)	3	-37	nt	52*	37
COc1ccc(-c2nc(C#N)c(N3CCCCCC3)o2)cc1	17	-53	nt	-2	53
CC(C)CCN(CCC(C)C)C(=O)Cc1c(O)c2ccccc2[nH]c1=O	3	nt	6	53*	nt
CC(C)(C)c1ccc(C(=O)NCCc2ccccc2)cc1	?	-14	29	-40	14
COc1cc(/C=N/NC(=O)c2ccccc2O)ccc1OCC(=O)Nc1ccccc1	66	-17	-1	37	17
O=C(NC(=S)Nc1ccc2c(c1)OCCO2)c1cccc(Br)c1	20	18	nt	48	-18
COc1ccccc1-c1nc(-c2ccc(C)nc2OC)no1	nt	-35	61*	15	35
SMILES	MITF act	SR-BI uptake up	Wnt bcat act	HSF1 activator	SR-BI DiI inh
COc1ccc(C)cc1NC(=O)c1cccc(-c2ccc(OC(C)=O)cc2)c1	18	-77	-1	22	77*
Cc1ccc(S(=O)(=O)CCN2CCN(c3ccccc3)CC2)cc1	8	17	-3	120*	-17
Cc1ccccc1-c1nc(Cc2ccccc2)no1	118*	-1	17	28	1
Cc1[nH]c2ccccc2c1C(=O)CSc1ccc(Cl)cc1	13	-20	-5	54*	20
Cc1nc(N2CCOCC2)c2c(C)c(C(=O)Nc3ccccc3C(F)(F)F)sc2n1	8	-40	3	3	40
COc1ccc(C(=O)Nc2ccc3c(c2)OCCO3)c(OC)c1	nt	nt	55*	nt	nt
COc1ccc(C(=O)OCc2cc(=O)n3c(C)csc3n2)cc1F	106*	-12	19	nt	12
N/C(=N\OC(=O)c1ccc(Br)o1)c1ccccn1	1	19	8	38	-19
COc1cc(C(=O)Nc2ccc3c(c2)CCCN3C(=O)c2ccco2)c([N+](=O)[O-])cc1OC	-5	-76	-4	-5	76*
CC(C)(C)NC(=O)/C=C/c1ccc(C(F)(F)F)cc1	11	14	77*	12	-14
c1cc(-c2cc3c(o2)CCCC3OCCN2CCOCC2)cs1 (stereo not given)	nt	nt	-5	nt	nt
COc1ccc2cc(CCNC(=O)C(C)C)c(=O)[nH]c2c1	9	-3	2	-9	3
COCCCN1C(=O)C(CC(=O)NCC2CCCCC2)CC(C(=O)N2CCOCC2)=C1C (stereo not given)	nt	nt	-2	nt	nt
O=C(NC(=S)NCCc1ccccc1)C1CCCCC1	4	-19	2	1	19
Cc1ccc(C(=O)CC(SCC(=O)O)c2ccc([N+](=O)[O-])cc2)cc1 (stereo not given)	14	10	90*	16	-10
Cc1ccc(C(=O)NN2C(=O)C3C4c5ccccc5C(c5ccccc54)[C@@H]3C2=O)cc1 (stereo not given in full)	16	-1	nt	27	1
Cc1cc(=O)[nH]c(NN=Cc2cc(Br)ccc2O)n1	-27	-97	-5	nt	97*
CCCn1c(NCc2cccc(OC)c2OC)nc2ccccc21	nt	-32	1	-2	32
Cc1cc(C(=O)CN2C(=O)NC3(CCCCC3C)C2=O)c(C)n1Cc1cccs1 (stereo not given)	92*	-5	65*	0	5
COC(=O)c1ccccc1NC(=O)Nc1cccs1	5	10	nt	66*	-10
CCOC(=O)Nc1ccc(Oc2ccccc2)cc1	90*	18	55*	35	-18
CCn1c(SCC(=O)N/N=C/C=C/c2ccco2)nnc1-c1ccc(OC)cc1	11	-4	nt	-2	4
COc1cc(NC(=O)c2ccco2)c(OC)cc1NC(=O)c1cc(OC)c(OC)c(OC)c1	nt	-79	1	18	79*
CC1(C)Cc2c(c(N3CCOCC3)nc3sc(C(=O)Nc4ccccc4)c(N)c23)CO1	11	-58	34*	29	58
Cc1ccc(C)c(CN2C(=O)C(C)Oc3ccc(C)cc32)c1 (stereo not given)	-5	-77	nt	7	77*
SMILES	MITF act	SR-BI uptake up	Wnt bcat act	HSF1 activator	SR-BI DiI inh
O=C(NNc1cccc(Cl)n1)Nc1ccc(Cl)cc1	nt	3	nt	77*	-3
O=C(O)c1ccc(-c2noc(-c3ccccc3F)n2)cc1	5	28	16	0	-28
CCN1C(=O)/C(=C2/Sc3ccc(OC)cc3N2C)SC1=Nc1ccc(OC)cc1	20	-58	2	7	58
COCCn1c(N)c(N(Cc2ccccc2)C(=O)c2ccc(C#N)cc2)c(=O)[nH]c1=O	3	15	2	55*	-15
S=C(Nc1ccccc1Cl)N1CCCC1	0	-1	1	-1	1
CC(NC(=O)C(NC(=O)OCc1ccccc1)C(C)O)C(=O)OCc1ccccc1 (stereo not given)	nt	nt	-2	nt	nt
CCOC(=O)c1cnc2c(-c3ccccc3)cnn2c1N	59	nt	38*	53*	68
